Reference: ChEMBL document CHEMBL4184121, “Semisynthesis, cytotoxicity, antimalarial evaluation and structure-activity relationship of two series of triterpene derivatives” (Bioorg Med Chem Lett, 2018)

Key:
[1] = tested on: Plasmodium falciparum; test: Antiplasmodial activity against chloroquine-resistant Plasmodium falciparum W2 infected in human erythrocytes; assay type: functional, organism-based
How it was run: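 P. falciparum W2 grown in fresh human O+ erythrocytes at 2% hematocrit in complete medium, 37 °C. Compounds tested over a 100–3.12 µM dilution series. IC50 estimated from the dose-response curve relative to drug-free control wells (100% parasite viability). Artemisinin run in parallel as control. Triplicates, at least three independent cultures (n = 3).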

[2] = Cytotoxicity against African green monkey Vero cells after 72 hrs by MTT assay; assay type: cell-based; conditions: chlorocebus sabaeus
How it was run: (§1)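 VERO (ATCC CCL-81) and HepG2 (ATCC HB-8065) cells were exposed for 24, 48 or 72 h to an […] dilution series from 400 to 1.56 μM. CC50 was taken from the concentration–response curve. Triplicates, with at least three independent cultures (n = 3).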

[3] = Cytotoxicity against human HepG2 cells after 72 hrs by MTT assay; assay type: cell-based; how it was run: as §1
[4] = Selectivity index, ratio of CC50 for human HepG2 cells to IC50 for chloroquine-resistant Plasmodium falciparum W2; assay type: toxicity; conditions: read-out: Ratio CC50/IC50
How it was run: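 SI = HepG2 CC50 / W2 IC50. CC50 came from HepG2 growth inhibition over a 400–1.56 µM dilution series, read at 24, 48 and 72 h. IC50 came from the W2 erythrocyte assay (100–3.12 µM range). Triplicates, at least three independent cultures.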

[5] = tested on: Plasmodium falciparum; test: Antiplasmodial activity against Plasmodium falciparum assessed as combination index in presence of artemisinin; assay type: functional
How it was run: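 Chloroquine-resistant P. falciparum W2 was grown in fresh human O+ erythrocytes at 2% hematocrit in complete medium at 37 °C. Artemisinin was co-tested with the triterpene using the one-point Chou–Talalay method, at a minimum of one combination ratio. CI is the sum of the two FICs: ≤1 synergy, 1–2 additivity, >2 antagonism. Triplicates, n = 3 independent cultures.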

[6] = tested on: Plasmodium falciparum; test: Antiplasmodial activity against Plasmodium falciparum assessed as potentiation of artemisinin-induced antimalarial activity by measuring dose reduction index relative to artemisinin alone; assay type: functional

| Compound | IC50 [1] | CC50 at 72 h [2] | CC50 at 72 h [3] | selectivity ratio [4] | CI [5] | Activity_index [6] |
| --- | --- | --- | --- | --- | --- | --- |
| C[C@@H]1CC[C@H]2[C@@H](C)C(=O)O[C@@H]3O[C@@]4(C)CC[C@@H]1[C@]32OO4 [ARTEMISININ] | 0.0163 µM | – | – | – | – | – |
| C=C(C)[C@@H]1CC[C@]2(C(=O)n3ccnc3)CC[C@]3(C)[C@H](CC[C@@H]4[C@@]5(C)CC[C@H](OC(=O)C(C)C)C(C)(C)[C@@H]5CC[C@]43C)[C@@H]12 | 29.6 µM | > 400 µM | > 400 µM | > 13.5 | – | – |
| CC(=O)O[C@H]1CC[C@]2(C)[C@H]3CC=C4[C@@H]5[C@@H](C)[C@H](C)CC[C@]5(C(=O)n5ccnc5)CC[C@@]4(C)[C@]3(C)CC[C@H]2C1(C)C | 50.6 µM | > 400 µM | > 400 µM | > 7.9 | – | – |
| CC(C)C(=O)O[C@H]1CC[C@]2(C)[C@H]3CC=C4[C@@H]5[C@@H](C)[C@H](C)CC[C@]5(C(=O)n5ccnc5)CC[C@@]4(C)[C@]3(C)CC[C@H]2C1(C)C | 13.6 µM | > 400 µM | > 400 µM | > 29.4 | – | – |
| CCCC(=O)O[C@H]1CC[C@]2(C)[C@H]3CC=C4[C@@H]5[C@@H](C)[C@H](C)CC[C@]5(C(=O)OC)CC[C@@]4(C)[C@]3(C)CC[C@H]2C1(C)C | > 100 µM | > 400 µM | > 400 µM | – | – | – |
| C=C(C)[C@@H]1CC[C@]2(C(=O)n3ccnc3)CC[C@]3(C)[C@H](CC[C@@H]4[C@@]5(C)CC[C@H](OC(C)=O)C(C)(C)[C@@H]5CC[C@]43C)[C@@H]12 | 8.9 µM | > 400 µM | > 400 µM | > 44.9 | – | – |
| COC(=O)[C@]12CC[C@@H](C)[C@H](C)[C@H]1C1=CC[C@@H]3[C@@]4(C)CC[C@H](OC(C)=O)C(C)(C)[C@@H]4CC[C@@]3(C)[C@]1(C)CC2 | > 100 µM | > 400 µM | > 400 µM | – | – | – |
| C=C(C)[C@@H]1CC[C@]2(C(=O)OC)CC[C@]3(C)[C@H](CC[C@@H]4[C@@]5(C)CC[C@H](OC(=O)C(C)C)C(C)(C)[C@@H]5CC[C@]43C)[C@@H]12 | > 100 µM | > 400 µM | > 400 µM | – | – | – |
| CCCC(=O)O[C@H]1CC[C@]2(C)[C@H]3CC=C4[C@@H]5[C@@H](C)[C@H](C)CC[C@]5(C(=O)O)CC[C@@]4(C)[C@]3(C)CC[C@H]2C1(C)C | 13.3 µM | > 400 µM | > 400 µM | > 30 | 1.05 | 7 |
| C=C(C)[C@@H]1CC[C@]2(C(=O)OC)CC[C@]3(C)[C@H](CC[C@@H]4[C@@]5(C)CC[C@H](OC(=O)CCC)C(C)(C)[C@@H]5CC[C@]43C)[C@@H]12 | > 100 µM | > 400 µM | > 400 µM | – | – | – |
| CC(C)C(=O)O[C@H]1CC[C@]2(C)[C@H]3CC=C4[C@@H]5[C@@H](C)[C@H](C)CC[C@]5(C(=O)O)CC[C@@]4(C)[C@]3(C)CC[C@H]2C1(C)C | > 100 µM | > 400 µM | > 400 µM | – | – | – |
| C=C(C)[C@@H]1CC[C@]2(C(=O)O)CC[C@]3(C)[C@H](CC[C@@H]4[C@@]5(C)CC[C@H](OC(=O)C(C)C)C(C)(C)[C@@H]5CC[C@]43C)[C@@H]12 | 12.1 µM | > 400 µM | > 400 µM | > 33 | – | – |
| C=C(C)[C@@H]1CC[C@]2(C(=O)O)CC[C@]3(C)[C@H](CC[C@@H]4[C@@]5(C)CC[C@H](OC(C)=O)C(C)(C)[C@@H]5CC[C@]43C)[C@@H]12 | 65.5 µM | > 400 µM | > 400 µM | > 6.11 | – | – |
| C[C@H]1[C@H](C)CC[C@]2(C(=O)O)CC[C@]3(C)C(=CC[C@@H]4[C@@]5(C)CCC(=O)C(C)(C)[C@@H]5CC[C@]43C)[C@H]12 [URSONIC ACID] | 24.3 µM | > 400 µM | > 400 µM | > 16.5 | – | – |
| C=C(C)[C@@H]1CC[C@]2(C(=O)n3ccnc3)CC[C@]3(C)[C@H](CC[C@@H]4[C@@]5(C)CCC(=O)C(C)(C)[C@@H]5CC[C@]43C)[C@@H]12 | 5.2 µM | > 400 µM | > 400 µM | > 76.8 | – | – |
| C[C@H]1[C@H](C)CC[C@]2(C(=O)O)CC[C@]3(C)C(=CC[C@@H]4[C@@]5(C)CC[C@H](O)C(C)(C)[C@@H]5CC[C@]43C)[C@H]12 [URSOLIC ACID] | 50.6 µM | 99.9 µM | 114 µM | 2.24 | – | – |
| CC(=O)O[C@H]1CC[C@]2(C)[C@H]3CC=C4[C@@H]5[C@@H](C)[C@H](C)CC[C@]5(C(=O)O)CC[C@@]4(C)[C@]3(C)CC[C@H]2C1(C)C [O-ACETYLURSOLIC ACID] | 9.08 µM | > 400 µM | > 400 µM | > 44 | – | – |
| C=C(C)[C@@H]1CC[C@]2(C(=O)n3ccnc3)CC[C@]3(C)[C@H](CC[C@@H]4[C@@]5(C)CC[C@H](OC(=O)CCC)C(C)(C)[C@@H]5CC[C@]43C)[C@@H]12 | 57.6 µM | > 400 µM | > 400 µM | > 6.94 | – | – |
| C=C(C)[C@@H]1CC[C@]2(C(=O)O)CC[C@]3(C)[C@H](CC[C@@H]4[C@@]5(C)CCC(=O)C(C)(C)[C@@H]5CC[C@]43C)[C@@H]12 [BETUNOLIC ACID] | 7.87 µM | > 400 µM | 150 µM | 19.1 | – | – |
| C=C(C)[C@@H]1CC[C@]2(C(=O)OC)CC[C@]3(C)[C@H](CC[C@@H]4[C@@]5(C)CCC(=O)C(C)(C)[C@@H]5CC[C@]43C)[C@@H]12 [METHYL BETULONATE] | > 100 µM | > 400 µM | > 400 µM | – | – | – |
| C=C(C)[C@@H]1CC[C@]2(C(=O)O)CC[C@]3(C)[C@H](CC[C@@H]4[C@@]5(C)CC[C@H](O)C(C)(C)[C@@H]5CC[C@]43C)[C@@H]12 [BETULINIC ACID] | 12.8 µM | > 400 µM | > 400 µM | > 31.4 | – | – |
| C=C(C)[C@@H]1CC[C@]2(C(=O)OC)CC[C@]3(C)[C@H](CC[C@@H]4[C@@]5(C)CC[C@H](OC(C)=O)C(C)(C)[C@@H]5CC[C@]43C)[C@@H]12 | > 100 µM | > 400 µM | > 400 µM | – | – | – |
| CCCC(=O)O[C@H]1CC[C@]2(C)[C@H]3CC=C4[C@@H]5[C@@H](C)[C@H](C)CC[C@]5(C(=O)n5ccnc5)CC[C@@]4(C)[C@]3(C)CC[C@H]2C1(C)C | 10.4 µM | > 400 µM | > 400 µM | > 38.5 | – | – |
| COC(=O)[C@]12CC[C@@H](C)[C@H](C)[C@H]1C1=CC[C@@H]3[C@@]4(C)CC[C@H](OC(=O)C(C)C)C(C)(C)[C@@H]4CC[C@@]3(C)[C@]1(C)CC2 | > 100 µM | > 400 µM | > 400 µM | – | – | – |
| COC(=O)[C@]12CC[C@@H](C)[C@H](C)[C@H]1C1=CC[C@@H]3[C@@]4(C)CCC(=O)C(C)(C)[C@@H]4CC[C@@]3(C)[C@]1(C)CC2 | > 100 µM | > 400 µM | > 400 µM | – | – | – |
| C[C@H]1[C@H](C)CC[C@]2(C(=O)n3ccnc3)CC[C@]3(C)C(=CC[C@@H]4[C@@]5(C)CCC(=O)C(C)(C)[C@@H]5CC[C@]43C)[C@H]12 | 9.07 µM | > 400 µM | > 400 µM | > 44.1 | – | – |
